Results gathered from unrelated publications.
Compare with care: the assays were run in different laboratories.
Target: Ephrin type-A receptor 8 (EPHA8, Homo sapiens, UniProt P29322)
Sequence (P29322 28-1005, as in one of the studies): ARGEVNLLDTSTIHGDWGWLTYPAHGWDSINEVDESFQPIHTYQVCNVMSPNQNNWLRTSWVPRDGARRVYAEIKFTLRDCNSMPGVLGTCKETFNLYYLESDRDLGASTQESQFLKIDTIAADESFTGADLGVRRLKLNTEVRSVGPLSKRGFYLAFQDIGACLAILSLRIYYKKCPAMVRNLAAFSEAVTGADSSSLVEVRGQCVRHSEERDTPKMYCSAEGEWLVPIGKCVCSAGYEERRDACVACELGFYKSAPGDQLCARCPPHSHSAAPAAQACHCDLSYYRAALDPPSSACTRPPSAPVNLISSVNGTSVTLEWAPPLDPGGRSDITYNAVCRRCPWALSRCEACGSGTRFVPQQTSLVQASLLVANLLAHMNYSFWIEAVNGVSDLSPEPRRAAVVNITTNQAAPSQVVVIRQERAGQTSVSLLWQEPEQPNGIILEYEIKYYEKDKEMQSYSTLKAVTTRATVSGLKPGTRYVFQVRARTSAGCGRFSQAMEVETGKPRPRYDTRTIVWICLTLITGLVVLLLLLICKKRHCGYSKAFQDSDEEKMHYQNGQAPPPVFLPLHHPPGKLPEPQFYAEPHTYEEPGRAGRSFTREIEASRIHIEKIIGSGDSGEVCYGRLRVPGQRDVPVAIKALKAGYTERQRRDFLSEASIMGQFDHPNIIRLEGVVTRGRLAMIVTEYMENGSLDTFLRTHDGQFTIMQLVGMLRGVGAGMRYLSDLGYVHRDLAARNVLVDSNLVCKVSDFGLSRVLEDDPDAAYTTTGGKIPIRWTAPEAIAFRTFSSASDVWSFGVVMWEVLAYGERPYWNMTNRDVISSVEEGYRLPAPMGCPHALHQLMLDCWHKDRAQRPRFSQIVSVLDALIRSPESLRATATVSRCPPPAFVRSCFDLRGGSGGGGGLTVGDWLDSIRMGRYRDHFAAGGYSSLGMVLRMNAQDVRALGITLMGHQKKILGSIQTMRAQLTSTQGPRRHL

SMILES | observed | technique | concentration | remaining binding
CN(C)c1nccc(-c2cnc3ncccn23)n1 | binding | – | 1 µM | 79%
COc1cc(-c2cn(C3CCc4c(F)cccc4N(CC(F)(F)F)C3=O)nn2)ccc1-n1cnc(C)c1 (centres unmarked) | cell-free assay | competition with immobilised ligand | 1 µM | 100%
c1cncc(-c2cccc(Nc3nccc(NC4CCCCC4)n3)c2)c1 | binding | competition with immobilised ligand | 10 µM | 100%
C[C@H](c1ccnc(Nc2nc3ccc(-c4cc(N(C)C)ncn4)cc3[nH]2)c1)N1CCN(C(=O)CC(F)(F)F)CC1 | cell-free assay | competition with immobilised ligand | 0.1 µM | 100%
FC(F)(F)Oc1cccc(-c2cnc3ccc(-c4ccncc4)nn23)c1 | cell-free assay | competition with immobilised ligand | 5 µM | 91%
O=C(c1ccc(Nc2nccc(-c3cc4ccccc4s3)n2)cc1)N1CCC(N2CCCC2)CC1 | binding | competition with immobilised ligand | 1 µM | 100%
CN(C)c1ncc(F)c(-c2cnn3ncccc23)n1 | binding | – | 1 µM | 100%
O=C(Nc1c[nH]nc1C(=O)NC1CCNCC1)c1cc(F)cc(F)c1 | binding | competition with immobilised ligand | 1 µM | 100%
Nc1ncc2c(n1)-c1c([nH]c3ccc(C#CC4CC4)cc13)CCCC2 | binding | competition with immobilised ligand | 1 µM | 89%
O=C(NCCCN1CCOCC1)c1ccc(Nc2ncc(Cl)c(-c3ccc(Cl)s3)n2)cc1 | binding | competition with immobilised ligand | 1 µM | 95%
Cc1nc(C2CCN(C(=O)c3ccc(OC(F)(F)F)cc3N)CC2)c2ncc(N3CCN(C)CC3)cc2n1 | cell-free assay | competition with immobilised ligand | 1 µM | 98%
CNC(=O)[C@@H]1CC[C@@H](n2c(-c3ccc4cnccc4c3)nc3ccc(C(=O)NCc4cccc(C(N)=O)c4)cc32)C1 | binding | competition with immobilised ligand | 1 µM | 91%
O=c1nc(-c2ccccn2)sc2ccccc12 | cell-free assay | competition with immobilised ligand | 1 µM | 78%
C=CC(=O)N1CCC(C(=O)NCC(=O)N2CCN(c3nc(-c4cnc(N)nc4C(F)F)nc(N4CCOCC4)n3)CC2)CC1 | binding | competition with immobilised ligand | 1 µM | 100%
N[C@@H]1CCN(c2nccc(-c3cnn4ncccc34)n2)C1 | binding | – | 1 µM | 100%
CCOC(=O)c1cc2cc(-c3cc(C(=O)NCc4ccc(C(=O)O)cc4)nn3C)ccc2[nH]1 | cell-free assay | competition with immobilised ligand | 0.1 µM | 100%
COc1ccnn2ncc(-c3ccnc(N(C)C)n3)c12 | binding | – | 1 µM | 100%
Cc1cnc(Nc2ccc(C(=O)N3CCC(N4CCCC4)CC3)cc2)nc1-c1cc2ccccc2s1 | binding | competition with immobilised ligand | 1 µM | 100%
NS(=O)(=O)c1cc(NC(=O)C2(c3ccccc3Cl)CC2)ccc1Oc1cccc(Cl)c1 | cell-free assay | competition with immobilised ligand | 1 µM | 80%
CN(CCCC(F)(F)F)c1nccc(-c2cnn3ncccc23)n1 | binding | – | 1 µM | 93%
